# Measured values taken from ChEMBL document CHEMBL5058577, “EUbOPEN Chemogenomics Library 2 (Multiplex)” (2022).
# Tested on: HEK-293T
# Test: Multiplex assay against HEK293T
# Type: toxicity, cell-based
# Conditions: human
# Method in brief: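 Hoechst33342, BioTracker Green Microtubule Cytoskeleton Dye, MitoTracker Red and Annexin V Alexa Fluor 680 were added to live cells at seeding, and imaging on a CQ1 microscope at 37°C and 5% CO2 followed compound addition. Gating by CellPathfinder machine learning separated cells into Hoechst high-intensity objects or normal cells, then normal cells into healthy, pyknosed or fragmented nuclei, then pyknosed cells into mitotic or apoptotic. Per cents of healthy-nucleus cells are reported for the tubulin, mitochondrial-mass and membrane-permeability phenotypes.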
# [1] = 12 h, 1 µM, compound concentration 1 uM, replicate 1
# [2] = 12 h, 1 µM, compound concentration 1 uM, replicate 2
# [3] = 12 h, 10 µM, compound concentration 10 uM, replicate 1
# [4] = 12 h, 10 µM, compound concentration 10 uM, replicate 2
# [5] = 24 h, 1 µM, compound concentration 1 uM, replicate 1
# [6] = 24 h, 1 µM, compound concentration 1 uM, replicate 2
# [7] = 24 h, 10 µM, compound concentration 10 uM, replicate 1
# [8] = 24 h, 10 µM, compound concentration 10 uM, replicate 2
# [9] = 48 h, 1 µM, compound concentration 1 uM, replicate 1
# [10] = 48 h, 1 µM, compound concentration 1 uM, replicate 2
# [11] = 48 h, 10 µM, compound concentration 10 uM, replicate 1
# [12] = 48 h, 10 µM, compound concentration 10 uM, replicate 2
smiles,measurement,setting,value
CCn1c(-c2nc3cc(C(=O)N4CCCC(N)C4)ccc3n2C)cc2ccccc21.Cl (configuration not stated),Population Apoptotic (%),[1],54%
same,Population Fragmented Nuclei (%),[1],9%
same,Population Healthy Nuclei (%),[1],77%
same,Population Hoechst High Intensity Objects (%),[1],7%
same,Population Membrane Permeable-Phenotype (%),[1],0%
same,Population Mitochondria Different-Phenotype (%),[1],52%
same,Population Mitotic Cells (%),[1],45%
same,Population Normal (%),[1],92%
same,Population Pyknosed Nuclei (%),[1],13%
same,Population Tubulin-Different-Phenotype (%),[1],33%
same,Total Cell Count,[1],351
same,Population Apoptotic (%),[2],47%
same,Population Fragmented Nuclei (%),[2],5%
same,Population Healthy Nuclei (%),[2],81%
same,Population Hoechst High Intensity Objects (%),[2],6%
same,Population Mitochondria Different-Phenotype (%),[2],69%
same,Population Mitotic Cells (%),[2],52%
same,Population Normal (%),[2],93%
same,Population Tubulin-Different-Phenotype (%),[2],20%
same,Total Cell Count,[2],312
same,Population Apoptotic (%),[3],53%
same,Population Fragmented Nuclei (%),[3],8%
same,Population Healthy Nuclei (%),[3],74%
same,Population Hoechst High Intensity Objects (%),[3],11%
same,Population Membrane Permeable-Phenotype (%),[3],0%
same,Population Mitochondria Different-Phenotype (%),[3],85%
same,Population Mitotic Cells (%),[3],46%
same,Population Normal (%),[3],88%
same,Population Pyknosed Nuclei (%),[3],17%
same,Population Tubulin-Different-Phenotype (%),[3],75%
same,Total Cell Count,[3],406
same,Population Fragmented Nuclei (%),[4],6%
same,Population Healthy Nuclei (%),[4],78%
same,Population Hoechst High Intensity Objects (%),[4],8%
same,Population Normal (%),[4],91%
same,Population Pyknosed Nuclei (%),[4],15%
same,Population Tubulin-Different-Phenotype (%),[4],64%
same,Total Cell Count,[4],398
same,Population Apoptotic (%),[5],35%
same,Population Fragmented Nuclei (%),[5],9%
same,Population Healthy Nuclei (%),[5],80%
same,Population Hoechst High Intensity Objects (%),[5],6%
same,Population Membrane Permeable-Phenotype (%),[5],0%
same,Population Mitochondria Different-Phenotype (%),[5],37%
same,Population Mitotic Cells (%),[5],64%
same,Population Normal (%),[5],93%
same,Population Pyknosed Nuclei (%),[5],10%
same,Population Tubulin-Different-Phenotype (%),[5],22%
same,Total Cell Count,[5],459
same,Population Apoptotic (%),[6],39%
same,Population Healthy Nuclei (%),[6],79%
same,Population Hoechst High Intensity Objects (%),[6],4%
same,Population Mitochondria Different-Phenotype (%),[6],49%
same,Population Mitotic Cells (%),[6],60%
same,Population Normal (%),[6],95%
same,Population Pyknosed Nuclei (%),[6],11%
same,Population Tubulin-Different-Phenotype (%),[6],14%
same,Total Cell Count,[6],383
same,Population Apoptotic (%),[7],51%
same,Population Fragmented Nuclei (%),[7],11%
same,Population Healthy Nuclei (%),[7],70%
same,Population Hoechst High Intensity Objects (%),[7],12%
same,Population Membrane Permeable-Phenotype (%),[7],1%
same,Population Mitochondria Different-Phenotype (%),[7],72%
same,Population Mitotic Cells (%),[7],48%
same,Population Normal (%),[7],87%
same,Population Pyknosed Nuclei (%),[7],18%
same,Population Tubulin-Different-Phenotype (%),[7],64%
same,Total Cell Count,[7],449
same,Population Apoptotic (%),[8],40%
same,Population Fragmented Nuclei (%),[8],8%
same,Population Healthy Nuclei (%),[8],78%
same,Population Hoechst High Intensity Objects (%),[8],9%
same,Population Membrane Permeable-Phenotype (%),[8],0%
same,Population Mitochondria Different-Phenotype (%),[8],83%
same,Population Mitotic Cells (%),[8],59%
same,Population Normal (%),[8],90%
same,Population Pyknosed Nuclei (%),[8],13%
same,Population Tubulin-Different-Phenotype (%),[8],58%
same,Total Cell Count,[8],471
same,Population Apoptotic (%),[9],20%
same,Population Fragmented Nuclei (%),[9],12%
same,Population Healthy Nuclei (%),[9],79%
same,Population Hoechst High Intensity Objects (%),[9],5%
same,Population Membrane Permeable-Phenotype (%),[9],1%
same,Population Mitochondria Different-Phenotype (%),[9],28%
same,Population Mitotic Cells (%),[9],79%
same,Population Normal (%),[9],94%
same,Population Pyknosed Nuclei (%),[9],8%
same,Population Tubulin-Different-Phenotype (%),[9],17%
same,Total Cell Count,[9],771
same,Population Apoptotic (%),[10],14%
same,Population Fragmented Nuclei (%),[10],13%
same,Population Healthy Nuclei (%),[10],81%
same,Population Hoechst High Intensity Objects (%),[10],4%
same,Population Membrane Permeable-Phenotype (%),[10],0%
same,Population Mitochondria Different-Phenotype (%),[10],30%
same,Population Mitotic Cells (%),[10],85%
same,Population Normal (%),[10],95%
same,Population Pyknosed Nuclei (%),[10],5%
same,Population Tubulin-Different-Phenotype (%),[10],11%
same,Total Cell Count,[10],640
same,Population Apoptotic (%),[11],50%
same,Population Fragmented Nuclei (%),[11],14%
same,Population Healthy Nuclei (%),[11],73%
same,Population Hoechst High Intensity Objects (%),[11],15%
same,Population Membrane Permeable-Phenotype (%),[11],0%
same,Population Mitochondria Different-Phenotype (%),[11],65%
same,Population Mitotic Cells (%),[11],49%
same,Population Normal (%),[11],84%
same,Population Pyknosed Nuclei (%),[11],12%
same,Population Tubulin-Different-Phenotype (%),[11],63%
same,Total Cell Count,[11],605
same,Population Apoptotic (%),[12],52%
same,Population Fragmented Nuclei (%),[12],10%
same,Population Healthy Nuclei (%),[12],79%
same,Population Hoechst High Intensity Objects (%),[12],8%
same,Population Mitochondria Different-Phenotype (%),[12],71%
same,Population Mitotic Cells (%),[12],47%
same,Population Normal (%),[12],91%
same,Population Pyknosed Nuclei (%),[12],9%
same,Total Cell Count,[12],613
